Active and inactive are the calls of the source. The rule behind the calls is not given here.
Key:
Type in all cases: cell-based
[1] = molecular target: T1, Protein cereblon/Baculoviral IAP repeat-containing protein 2 (Homo sapiens) (UniProt Q13490+Q96SW2); test: PROTAC activity at CRBN/IAP in human MM1.S cells assessed as induction of cIAP1 degradation at 0.1 uM by western blot analysis; settings: time 3-96 hrs, TDE = time-dependent effect
Outline: (§1)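 MM.1S cells treated 16 h at the stated concentration. Lysed, run on SDS-PAGE and transferred to PVDF. Probed with primary antibodies overnight at 4 °C, then HRP secondaries, with ECL detection. Band densitometry normalized to loading control and to DMSO-treated cells. Averages of at least three independent experiments.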

[2] = molecular target: T2, Protein cereblon/E3 ubiquitin-protein ligase XIAP (Homo sapiens) (UniProt P98170+Q96SW2); test: PROTAC activity at CRBN/IAP in human MM1.S cells assessed as induction of XIAP degradation incubated for 16 hrs by western blot analysis; settings: dose 0.0001-1 µM; outline: as §1
[3] = molecular target: T2, Protein cereblon/E3 ubiquitin-protein ligase XIAP (Homo sapiens); test: PROTAC activity at CRBN/IAP in human MM1.S cells assessed as induction of XIAP degradation at 0.1 uM incubated for 3 hrs by western blot analysis
Outline: (§2)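 MM.1S cells treated with 0.1 μM compound for 3 h. Western blotting of lysates on PVDF with HRP/ECL detection.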

[4] = molecular target: T3, Protein cereblon/Baculoviral IAP repeat-containing protein 3 (Homo sapiens) (UniProt Q13489+Q96SW2); test: PROTAC activity at CRBN/IAP in human MM1.S cells assessed as induction of cIAP2 degradation pretreated for 1 hr with proteasome inhibitor, MG132 followed by incubation with drug for 3 hrs by western blot analysis
[5] = molecular target: T1, Protein cereblon/Baculoviral IAP repeat-containing protein 2 (Homo sapiens); test: PROTAC activity at CRBN/IAP in human MM1.S cells assessed as induction of cIAP1 degradation at 0.1 uM incubated for 3 hrs by western blot analysis; outline: as §2
[6] = molecular target: T1, Protein cereblon/Baculoviral IAP repeat-containing protein 2 (Homo sapiens); test: PROTAC activity at CRBN/IAP in human MM1.S cells assessed as induction of cIAP1 degradation incubated for 16 hrs by western blot analysis; settings: dose 0.0001-1 µM; outline: as §1
[7] = molecular target: T1, Protein cereblon/Baculoviral IAP repeat-containing protein 2 (Homo sapiens); test: PROTAC activity at CRBN/IAP in human MM1.S cells assessed as induction of cIAP1 degradation pretreated for 1 hr with ubiquitin-activating inhibitor, MLN7243 followed by incubation with drug for 3 hrs by western blot analysis
[8] = molecular target: T2, Protein cereblon/E3 ubiquitin-protein ligase XIAP (Homo sapiens); test: PROTAC activity at CRBN/IAP in human MM1.S cells assessed as induction of XIAP degradation at 10 nM incubated for 16 hrs by western blot analysis
[9] = molecular target: T2, Protein cereblon/E3 ubiquitin-protein ligase XIAP (Homo sapiens); test: PROTAC activity at CRBN/IAP in human MM1.S cells assessed as induction of XIAP degradation pretreated for 1 hr with proteasome inhibitor, MG132 followed by incubation with drug for 3 hrs by western blot analysis
[10] = molecular target: T2, Protein cereblon/E3 ubiquitin-protein ligase XIAP (Homo sapiens); test: PROTAC activity at CRBN/IAP in human MM1.S cells assessed as induction of XIAP degradation at 0.1 uM by western blot analysis; settings: time 3-96 hrs, TDE = time-dependent effect
[11] = molecular target: T2, Protein cereblon/E3 ubiquitin-protein ligase XIAP (Homo sapiens); test: PROTAC activity at CRBN/IAP in human MM1.S cells assessed as induction of XIAP degradation at 0.1 uM incubated for 3 hrs by diaPASEF-based proteomics analysis
Outline: (§3)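 MM.1S cells exposed to DMSO or 0.1 μM compound for 3 h, then washed with PBS and snap-frozen. Lysed in 8 M urea/EPPS pH 8.5 buffer. 50 μg protein reduced, alkylated, precipitated, then digested with LysC and trypsin. Analysed by diaPASEF on timsTOF Pro2. Missing values imputed from a Gaussian distribution; log2 fold change versus DMSO with limma statistics.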

[12] = molecular target: T1, Protein cereblon/Baculoviral IAP repeat-containing protein 2 (Homo sapiens); test: PROTAC activity at CRBN/IAP in human MM1.S cells assessed as induction of cIAP1 degradation at 100 nM incubated for 3 hrs by diaPASEF-based analysis; outline: as §3
[13] = molecular target: T3, Protein cereblon/Baculoviral IAP repeat-containing protein 3 (Homo sapiens); test: PROTAC activity at CRBN/IAP in human MM1.S cells assessed as induction of cIAP2 degradation incubated for 16 hrs by western blot analysis; settings: dose 0.0001-1 µM; outline: as §1
[14] = molecular target: T3, Protein cereblon/Baculoviral IAP repeat-containing protein 3 (Homo sapiens); test: PROTAC activity at CRBN/IAP in human MM1.S cells assessed as induction of cIAP2 degradation pretreated for 1 hr with ubiquitin-activating inhibitor, MLN7243 followed by incubation with drug for 3 hrs by western blot analysis
[15] = molecular target: T1, Protein cereblon/Baculoviral IAP repeat-containing protein 2 (Homo sapiens); test: PROTAC activity at CRBN/IAP in human MM1.S cells assessed as induction of cIAP1 degradation pretreated for 1 hr with proteasome inhibitor, MG132 followed by incubation with drug for 3 hrs by western blot analysis
[16] = molecular target: T2, Protein cereblon/E3 ubiquitin-protein ligase XIAP (Homo sapiens); test: PROTAC activity at CRBN/IAP in human MM1.S cells assessed as induction of XIAP degradation pretreated for 1 hr with ubiquitin-activating inhibitor, MLN7243 followed by incubation with drug for 3 hrs by western blot analysis
[17] = molecular target: T3, Protein cereblon/Baculoviral IAP repeat-containing protein 3 (Homo sapiens); test: PROTAC activity at CRBN/IAP in human MM1.S cells assessed as induction of cIAP2 degradation at 0.1 uM by western blot analysis; settings: time 3-96 hrs, TDE = time-dependent effect; outline: as §1
[18] = molecular target: T1, Protein cereblon/Baculoviral IAP repeat-containing protein 2 (Homo sapiens); test: PROTAC activity at CRBN/IAP in human MM1.S cells assessed as induction of cIAP1 degradation at 10 nM incubated for 16 hrs by western blot analysis; outline: as §1
[19] = molecular target: Protein cereblon/Zinc finger protein Aiolos (Homo sapiens) (UniProt Q96SW2+Q9UKT9); test: PROTAC activity at CRBN/IKZF3 in human MM1.S cells assessed as induction of IKZF3 degradation at 1 uM incubated for 16 hrs by western blot analysis; outline: as §1
[20] = molecular target: T3, Protein cereblon/Baculoviral IAP repeat-containing protein 3 (Homo sapiens); test: PROTAC activity at CRBN/IAP in human MM1.S cells assessed as induction of cIAP2 degradation at 0.1 uM incubated for 3 hrs by western blot analysis; outline: as §2

T1 sequence (Q13490 whole entry, looked up): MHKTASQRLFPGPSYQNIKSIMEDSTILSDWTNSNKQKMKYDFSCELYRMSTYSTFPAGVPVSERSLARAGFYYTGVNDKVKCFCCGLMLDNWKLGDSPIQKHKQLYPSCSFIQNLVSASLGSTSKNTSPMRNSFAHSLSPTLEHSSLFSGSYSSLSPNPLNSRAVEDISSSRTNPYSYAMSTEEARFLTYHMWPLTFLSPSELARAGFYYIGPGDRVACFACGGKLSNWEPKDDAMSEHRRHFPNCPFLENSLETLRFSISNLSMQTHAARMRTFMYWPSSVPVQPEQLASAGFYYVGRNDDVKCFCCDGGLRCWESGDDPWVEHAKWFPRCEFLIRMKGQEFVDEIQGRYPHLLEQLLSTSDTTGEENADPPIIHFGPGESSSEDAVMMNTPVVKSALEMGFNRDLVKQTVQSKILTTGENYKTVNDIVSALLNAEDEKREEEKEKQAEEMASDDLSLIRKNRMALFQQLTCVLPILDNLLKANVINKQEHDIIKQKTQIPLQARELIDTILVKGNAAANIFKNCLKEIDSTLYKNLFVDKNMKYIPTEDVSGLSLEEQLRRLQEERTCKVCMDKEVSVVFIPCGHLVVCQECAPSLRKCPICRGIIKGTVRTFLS
T1 sequence (Q96SW2 whole entry, looked up): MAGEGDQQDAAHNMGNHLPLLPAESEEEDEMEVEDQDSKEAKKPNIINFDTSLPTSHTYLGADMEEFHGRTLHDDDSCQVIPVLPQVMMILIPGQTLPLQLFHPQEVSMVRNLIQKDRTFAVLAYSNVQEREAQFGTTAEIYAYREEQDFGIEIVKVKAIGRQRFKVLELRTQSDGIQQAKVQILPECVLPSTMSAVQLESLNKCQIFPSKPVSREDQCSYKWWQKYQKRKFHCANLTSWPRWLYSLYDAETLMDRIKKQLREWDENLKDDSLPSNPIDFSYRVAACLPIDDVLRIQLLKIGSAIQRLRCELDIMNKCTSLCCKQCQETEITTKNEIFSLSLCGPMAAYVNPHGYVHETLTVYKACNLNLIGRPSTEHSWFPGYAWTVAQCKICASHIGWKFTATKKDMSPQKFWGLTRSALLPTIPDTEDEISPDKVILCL
T3 sequence (Q13489 whole entry, looked up): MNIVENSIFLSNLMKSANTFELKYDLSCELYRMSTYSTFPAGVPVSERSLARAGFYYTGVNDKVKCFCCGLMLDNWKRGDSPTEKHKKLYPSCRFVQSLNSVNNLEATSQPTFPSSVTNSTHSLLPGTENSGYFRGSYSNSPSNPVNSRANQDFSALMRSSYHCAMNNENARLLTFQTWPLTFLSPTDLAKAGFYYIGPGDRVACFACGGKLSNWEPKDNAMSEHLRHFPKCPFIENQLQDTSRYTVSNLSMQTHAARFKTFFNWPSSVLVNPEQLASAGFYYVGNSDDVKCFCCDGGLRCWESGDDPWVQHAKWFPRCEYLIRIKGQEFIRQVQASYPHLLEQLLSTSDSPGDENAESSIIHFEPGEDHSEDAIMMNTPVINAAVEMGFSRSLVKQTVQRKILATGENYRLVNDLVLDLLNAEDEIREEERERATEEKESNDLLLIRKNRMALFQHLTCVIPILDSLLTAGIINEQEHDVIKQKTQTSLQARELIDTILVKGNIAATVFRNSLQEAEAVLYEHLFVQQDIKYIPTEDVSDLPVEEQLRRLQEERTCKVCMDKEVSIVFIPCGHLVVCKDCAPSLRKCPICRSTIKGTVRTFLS
T3 sequence (Q96SW2 whole entry, looked up): as the sequence (Q96SW2 whole entry, looked up) above
T2 sequence (P98170 whole entry, looked up): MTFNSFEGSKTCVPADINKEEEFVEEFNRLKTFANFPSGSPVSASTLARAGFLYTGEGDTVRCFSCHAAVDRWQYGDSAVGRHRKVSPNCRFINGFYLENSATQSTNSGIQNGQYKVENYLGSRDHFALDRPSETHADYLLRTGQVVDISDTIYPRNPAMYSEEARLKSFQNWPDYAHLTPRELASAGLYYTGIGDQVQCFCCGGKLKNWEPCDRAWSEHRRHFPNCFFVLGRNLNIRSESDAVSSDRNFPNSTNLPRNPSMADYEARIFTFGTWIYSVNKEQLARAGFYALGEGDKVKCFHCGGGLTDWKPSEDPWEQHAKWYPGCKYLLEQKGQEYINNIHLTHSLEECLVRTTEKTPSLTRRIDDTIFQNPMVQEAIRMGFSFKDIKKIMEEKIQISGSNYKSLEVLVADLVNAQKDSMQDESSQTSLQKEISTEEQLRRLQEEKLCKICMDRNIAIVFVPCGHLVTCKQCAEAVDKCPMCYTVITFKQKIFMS
T2 sequence (Q96SW2 whole entry, looked up): as the sequence (Q96SW2 whole entry, looked up) above
Protein cereblon/Zinc finger protein Aiolos (Homo sapiens), sequence (Q96SW2 whole entry, looked up): as above
Protein cereblon/Zinc finger protein Aiolos (Homo sapiens), sequence (Q9UKT9 whole entry, looked up): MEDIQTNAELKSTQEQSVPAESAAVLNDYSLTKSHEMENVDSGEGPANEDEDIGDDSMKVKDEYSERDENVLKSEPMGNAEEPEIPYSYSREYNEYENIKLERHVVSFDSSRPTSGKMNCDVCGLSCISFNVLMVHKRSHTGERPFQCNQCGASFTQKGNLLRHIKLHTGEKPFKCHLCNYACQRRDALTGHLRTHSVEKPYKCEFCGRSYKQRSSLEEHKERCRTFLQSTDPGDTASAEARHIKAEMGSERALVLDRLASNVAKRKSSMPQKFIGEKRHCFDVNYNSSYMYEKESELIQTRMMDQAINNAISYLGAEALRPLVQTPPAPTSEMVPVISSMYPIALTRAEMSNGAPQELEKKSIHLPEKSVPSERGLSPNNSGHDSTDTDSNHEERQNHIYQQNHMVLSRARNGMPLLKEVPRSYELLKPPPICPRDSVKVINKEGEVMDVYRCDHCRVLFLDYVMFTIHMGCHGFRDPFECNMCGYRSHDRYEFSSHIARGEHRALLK

Activity [1]: Tde
Activity [2]: Dose-Dependent Effect
Activity [3]: 100%
Activity [4]: inactive
Activity [5]: 100%
Activity [6]: Dose-Dependent Effect
Activity [7]: inactive
Activity [8]: 100%
Activity [9]: inactive
Activity [10]: Tde
Activity [11]: Active
Activity [12]: Active
Activity [13]: Dose-Dependent Effect
Activity [14]: inactive
Activity [15]: inactive
Activity [16]: inactive
Activity [17]: Tde
Activity [18]: 100%
Activity [19]: Active
Activity [20]: 100%
SMILES: CN[C@@H](C)C(=O)N[C@H](C(=O)N1C[C@@H](Oc2cccc(OCCOCCCCCCOCCCCCCNc3cccc4c3C(=O)N(C3CCC(=O)NC3=O)C4=O)c2)C[C@H]1C(=O)N[C@@H]1CCCc2ccccc21)C1CCCCC1 (stereo not given in full)

— ChEMBL document CHEMBL5338733, “Heterobifunctional Ligase Recruiters Enable pan-Degradation of Inhibitor of Apoptosis Proteins” (J Med Chem, 2023)
